High-throughput results as filed in PubChem.
In the library only some 3.3% were active in any assay of this set; here they are far more common.
SIAE inh = human SIAE inhibition, primary screen | Q9HAT2 | SIAE FP-Rh probe binding, fluorescence polarization | inhibition, % at 9.66 µM | hit rate 0.69% among 370,000;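 active = inhibition above a cutoff: mean of compounds within the control limits plus 3 SD of those, cut at about 17% in these data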
MBD2 DNA inh = blocks human MBD2 binding to methylated DNA. TR-FRET, MBD2 binding to methylated oligonucleotide. hit rate 0.31% among 370,000. Q9UBB5. inhibition, % at 4.4 µM. AID 686964; in the data active = inhibition above about 13%
PRMT1 inh = blocks human protein arginine methyltransferase 1; Q99873; recombinant PRMT1, activity-based probe fluorescence polarization; inhibition, % at 2.79 µM; hit rate 1.3% among 370,000; AID 652257;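 active = inhibition above about 21% made by adding two undisclosed values, limit read from the data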
UHRF1 binding = blocks human UHRF1 binding to methylated DNA. Q96T88. UHRF1 binding to methylated oligo, TR-FRET. inhibition, % at 4.4 µM. hit rate 0.75% among 370,000; in the data active = inhibition above about 21%;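 also: UHRF1 SRA domain binding a hemimethylated CpG hairpin DNA probe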
TDP2 inh = blocks human TDP2 phosphodiesterase activity. O95551. recombinant TDP2, T5PNP hydrolysis, p-nitrophenol absorbance 415 nm. inhibition, % at 12.8 µM. hit rate 0.34% among 370,000;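 active = inhibition above the mean of all tested compounds plus 3 SD, set per campaign, cut at about 25% in these data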
Target sequence (O95551 whole entry, looked up): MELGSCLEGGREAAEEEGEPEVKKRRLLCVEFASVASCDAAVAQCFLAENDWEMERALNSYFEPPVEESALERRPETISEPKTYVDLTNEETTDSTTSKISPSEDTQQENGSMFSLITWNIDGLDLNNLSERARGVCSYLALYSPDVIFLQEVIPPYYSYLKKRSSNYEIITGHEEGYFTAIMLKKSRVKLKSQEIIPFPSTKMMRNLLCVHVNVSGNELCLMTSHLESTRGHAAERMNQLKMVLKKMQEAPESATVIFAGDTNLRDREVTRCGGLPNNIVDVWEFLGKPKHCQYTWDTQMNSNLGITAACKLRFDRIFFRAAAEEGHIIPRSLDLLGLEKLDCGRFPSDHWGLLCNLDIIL
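System – recombinant human TDP2 · Quantity – TDP2 enzyme at 120 nM final · Doses – single concentration, 12.8 µM nominal, with 1% DMSO · Incubation – 2 h at 37 °C · Measured by – epi absorbance of p-nitrophenol freed from T5PNP by hydrolysis · Read-out – % inhibition relative to enzyme-containing and enzyme-free wells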
LEDGF integ inh = blocks HIV-1 LEDGF/p75-dependent DNA integration. TR-FRET IN-LEDGF/p75 DNA integration, Eu/Cy5. inhibition, % at 3.7 µM. hit rate 0.64% among 370,000. AID 743269;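 active = inhibition above the screen-wide mean plus 3 SD, cut at about 13% in these data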;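 also: signal is the Cy5 over europium emission ratio at 671 and 618 nm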
Large screens that a line does not name were inactive; ! = a repeat was not active.

CCN(CC)CCNc1ncnc2c1sc1nc(N3CCCC3)c3c(c12)CC(C)(C)OC3	UHRF1 binding 23
CCN(CC)C(=O)CC[C@H]1CC[C@]2(CCCN(C3CCCCC3)C2)O1	none
COc1ccc2c(c1)c(=O)oc1cc(OCC(=O)NC3CCCCC3)ccc12	UHRF1 binding 24.9
CCOC(=O)C1CCN(S(=O)(=O)c2ccc3c(c2)CCCN3C(C)=O)CC1	none
CC(C)C[C@@H](CNCC(=O)[C@H](Cc1c[nH]c2ccccc12)NC(=O)c1[nH]cnc1C(=O)N[C@@H](C)CN)NC(=O)c1nc[nH]c1C(=O)N[C@@H](CC(=O)O)C(=O)O	none
CCCn1c(SCC(=O)c2cc(C)n(C3CC3)c2C)n[nH]c1=O	UHRF1 binding 26
OCC(CCc1c[nH]c2ccccc12)c1c[nH]c2ccccc12 (stereo not given)	none
COC(=O)/C=C1\SC(=NC(=O)c2ccc(C)cc2)NC1=O	none
CC(C(=O)NC1C=CS(=O)(=O)C1)N1C(=O)/C(=C\c2ccccc2)SC1=S (stereo not given)	none
COc1ccc(S(N)(=O)=O)cc1C(N)=O	UHRF1 binding 22
C#CCOCCOCCOCCNc1nc(N2CCN(C(=O)[C@H](CCC(=O)O)n3cc(CN)nn3)CC2)nc(N2CCN(C(=O)[C@H](CCC(=O)O)n3cc([C@@H](N)[C@H](C)CC)nn3)CC2)n1	UHRF1 binding 22
C=CCN1C(=O)[C@@H](CC(=O)N2CCSCC2)[C@]2(C(=O)OC)CCCCC=C12	none
CCCCOCCCNC(=O)C[C@H]1C[C@@]2(C(=O)OC)C(=C[C@H](C(C)C)O[C@@H]2C2CC2)N(Cc2ccc(Cl)cc2Cl)C1=O	none
COc1cc([N+](=O)[O-])cc(/C=C2/SC(=S)N(Cc3ccccc3)C2=O)c1O	PRMT1 inh 21.1
CCCCN(C)C(=O)CNc1nnnn1-c1ccccc1	none
COc1ccc(OC)c(S(=O)(=O)N2CCCC(C(=O)N3CCN(Cc4ccccc4)CC3)C2)c1 (stereo not given)	none
COC(=O)[C@]12C=CCN1[C@H](c1ccc(Cl)cc1)c1c(c3ccccc3n1S(=O)(=O)c1ccc(C)cc1)C2	none
c1ccc(Cn2c(-c3ccccc3)nc3nc4ccccc4nc32)cc1	none
CCOC(=O)[C@]12CCCCC/C=C\1N(Cc1ccc(OC)cc1)C(=O)[C@H]2CC(=O)NCc1cccc2ccccc12	none
CN1CCN(C(=O)/C(=C\c2cccs2)NC(=O)c2ccccc2)CC1	none
Cc1ccc(-n2c(SCC(=O)c3ccc(O)c(O)c3)nnc2-c2ccccc2)cc1	none
O=C(O)CCC(=O)Nc1ccc(SSc2ccc(NC(=O)CCC(=O)O)cc2)cc1	PRMT1 inh 92
O=[N+]([O-])c1ccc(-c2ccc(C=Nc3cccc4ccccc34)o2)cc1	PRMT1 inh 22
CCCCNCC(O)(c1ccc(Cl)cc1)c1ccc(Cl)cc1	UHRF1 binding 57
CCN(CC)c1ccc(/C=N/Nc2nc3ccccc3[nH]2)c(O)c1	SIAE inh 28.4
COC(=O)C1CN(C2CCCC2)CCS(=O)(=O)N1Cc1ccc(C(F)(F)F)cc1 (stereo not given)	none
Cc1ccccc1NC(=O)CSc1ccc(-c2cccnc2)nn1	none
CC(C)c1ccc(N2C(=O)CC(Sc3nc4ccccc4o3)C2=O)cc1 (stereo not given)	PRMT1 inh 23
COc1ncnc2c1NC1=C(S2)C(=NCCC(=O)O)CC(C)(C)C1	PRMT1 inh 28
S=C(Nc1ccccc1)OCCN1CCCC12CCC(c1ccccc1)CC2 (stereo not given)	none
O=C(N/N=C/c1ccc(OC(=O)c2ccccc2Cl)cc1)c1cc(O)cc(O)c1	UHRF1 binding 37.3, LEDGF integ inh 17.4
O=C(Nc1ccc(F)cc1F)Nc1csc2ccccc12	UHRF1 binding 33
O=C1C(Cl)=C(N2CCOCC2)C(=O)N1c1cccc(C(F)(F)F)c1	PRMT1 inh 21.6
CC(C)CNc1ncnc2c1sc1nc(N3CCOCC3)c3c(c12)CC(C)(C)OC3	none
O=C(CCCc1nc2ccccc2s1)N1CCN(c2ccccc2)CC1	PRMT1 inh 23.3
C=C(C)[C@@H]1CC2=C(OC)C(CC=C(C)C)(CC=C(C)C)C(=O)C(C(=O)c3ccccc3)=C2O1	none
O=C(OCC(=O)N1CCCCC1)c1cccs1	none
CCOC(=O)N1CCN(C(=O)C[C@H]2C[C@@]3(C(=O)OC)C(=C[C@H](C(C)C)O[C@@H]3C3CC3)N(Cc3ccco3)C2=O)CC1	none
Cc1c(OCC(F)(F)F)ccnc1CS(=O)c1nc2ccccc2[nH]1 (stereo not given)	PRMT1 inh 28
Cc1ccc(S(=O)(=O)N2CCC(C(=O)OCC(=O)NCCc3ccccc3)CC2)cc1C	UHRF1 binding 40
C=CCn1c(O)c(CN2CCCCC2)c(C)c(C#N)c1=O	PRMT1 inh 22.3
COc1cc(/C=C2/SC(=S)N(Cc3ccccc3)C2=O)cc(Cl)c1O	none
COc1cc(NC(=O)C2CCCN(S(=O)(=O)c3cc(OC)ccc3OC)C2)cc(OC)c1 (stereo not given)	none
Cc1[nH]cnc1/C=N\NC(=O)c1cccc(S(=O)(=O)N(C)C)c1	none
CCC(C(=O)NCc1ccco1)n1nc(C)c2c(C)n(-c3ccccc3)nc2c1=O (stereo not given)	none
O=C(NCc1ccccc1)OC1CCC12CCC(c1ccccc1)CC2 (stereo not given)	none
N#Cc1ccsc1NC(=O)c1ccc2ncsc2c1	PRMT1 inh 22
O=C(c1cccc(-n2cccc2)c1)N1CCN(S(=O)(=O)c2ccccc2)CC1	MBD2 DNA inh 28, UHRF1 binding 56
COc1cc(/C=N/NC(=O)CC2C(=O)NN=C2C)ccc1O (stereo not given)	LEDGF integ inh 74
CC(C)NC(=O)CCn1nnc(-c2cccs2)n1	none
O=C(Nc1ccc(N2CCOCC2)cc1)c1ccc2ncsc2c1	PRMT1 inh 22
CN(C)S(=O)(=O)c1cccc(NC(=O)COC(=O)/C=C/c2ccco2)c1	none
CCC(C)(C)NC(=O)C(c1ccc(C)cc1)N(CC1CCCO1)C(=O)CCC(=O)Nc1ccccn1 (stereo not given)	UHRF1 binding 33
CC(C)(C)c1cc[n+](-c2[nH]c(=O)sc2/C=N/NC(=O)c2ccccc2[O-])cc1	none
Cc1nc(C)c(CCNC(=O)c2ccccc2Br)s1	UHRF1 binding 21
Cc1cc(C)c(NC(=O)CSc2ccc(-c3cccnc3)nn2)c(C)c1	PRMT1 inh 23
COc1ccc(-c2nc3ccccc3c(=O)n2NC(=S)N(C)C)cc1	PRMT1 inh 24
CCOC(=O)C1=C(C)N(C)C(C)=C(C(=O)OCC)C1c1ccc(Cl)cc1	UHRF1 binding 26
CCN1CCN(Cc2ccc(NC(=O)c3ccc(C)c(NC(=O)N4CCNC4=O)c3)cc2C(F)(F)F)CC1	UHRF1 binding 23!
O=C(O)CC(=O)NC12CC3CC(CC(C3)C1)C2	none
CN1CCN(C(=O)/C(=C/c2ccccc2Cl)NC(=O)c2ccccc2)CC1	LEDGF integ inh 45.1
